Source: ChEMBL document CHEMBL5724801, “EUbOPEN Chemogenomics Library - Multiplex” (2024)
“And” between values parts separate entries of the source, which are not always exact repeats. Identical values can stand only once.

Test system: Fibroblast
Assay: Multiplex assay against human fibroblast
Assay type: toxicity, cell-based
In short: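 Four dyes were applied at seeding to live cells: Hoechst33342, BioTracker Green Microtubule Cytoskeleton Dye, MitoTracker Red and Annexin V Alexa Fluor 680. Imaging after compound addition used a CQ1 microscope at 37°C and 5% CO2. CellPathfinder machine-learning gating then sorted cells into Hoechst high-intensity objects or normal cells, normal cells into healthy, pyknosed or fragmented nuclei, and pyknosed cells into mitotic or apoptotic, with tubulin, mitochondrial-mass and membrane-permeability phenotypes given as per cents of healthy-nucleus cells.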

[1] = 12 h, 1 µM, compound concentration 1 uM
[2] = 12 h, 10 µM, compound concentration 10 uM
[3] = 24 h, 1 µM, compound concentration 1 uM
[4] = 24 h, 10 µM, compound concentration 10 uM
[5] = 48 h, 1 µM, compound concentration 1 uM
[6] = 48 h, 10 µM, compound concentration 10 uM

Structure (SMILES): S=c1[nH]nc(-c2cccs2)n1-c1ccccc1
- Population Apoptotic (%) [1]: 10.45% and 27.27%
- Population Fragmented Nuclei (%) [1]: 8.13% and 2.86%
- Population Healthy Nuclei (%) [1]: 59.81% and 84.57%
- Population Hoechst High Intensity Objects (%) [1]: 0%
- Population Membrane Permeable-Phenotype (%) [1]: 2.4% and 4.05%
- Population Mitochondria Different-Phenotype (%) [1]: 10.4% and 6.76%
- Population Mitotic Cells (%) [1]: 89.55% and 72.73%
- Population Normal (%) [1]: 100%
- Population Pyknosed Nuclei (%) [1]: 32.06% and 12.57%
- Population Tubulin-Different-Phenotype (%) [1]: 13.6% and 28.38%
- Total Cell Count [1]: 209 and 175
- Population Apoptotic (%) [2]: 17.07% and 26.67%
- Population Healthy Nuclei (%) [2]: 62.62% and 78.84%
- Population Hoechst High Intensity Objects (%) [2]: 0%
- Population Membrane Permeable-Phenotype (%) [2]: 5.97% and 4.03%
- Population Mitochondria Different-Phenotype (%) [2]: 8.21% and 11.41%
- Population Mitotic Cells (%) [2]: 82.93% and 73.33%
- Population Normal (%) [2]: 100%
- Population Pyknosed Nuclei (%) [2]: 19.16% and 15.87%
- Population Tubulin-Different-Phenotype (%) [2]: 14.18% and 20.13%
- Total Cell Count [2]: 214 and 189
- Population Fragmented Nuclei (%) [3]: 7.76% and 4%
- Population Healthy Nuclei (%) [3]: 78.88% and 84%
- Population Hoechst High Intensity Objects (%) [3]: 0%
- Population Membrane Permeable-Phenotype (%) [3]: 3.28% and 2.04%
- Population Mitochondria Different-Phenotype (%) [3]: 4.92% and 4.76%
- Population Mitotic Cells (%) [3]: 93.55% and 76.19%
- Population Normal (%) [3]: 100%
- Population Pyknosed Nuclei (%) [3]: 13.36% and 12%
- Population Tubulin-Different-Phenotype (%) [3]: 8.2% and 19.05%
- Total Cell Count [3]: 232 and 175
- Population Apoptotic (%) [4]: 16.22% and 35.71%
- Population Fragmented Nuclei (%) [4]: 14.71% and 5.24%
- Population Healthy Nuclei (%) [4]: 69.75% and 80.1%
- Population Hoechst High Intensity Objects (%) [4]: 0%
- Population Membrane Permeable-Phenotype (%) [4]: 3.61% and 5.88%
- Population Mitochondria Different-Phenotype (%) [4]: 4.22% and 5.23%
- Population Mitotic Cells (%) [4]: 83.78% and 64.29%
- Population Normal (%) [4]: 100%
- Population Pyknosed Nuclei (%) [4]: 15.55% and 14.66%
- Population Tubulin-Different-Phenotype (%) [4]: 11.45% and 16.99%
- Total Cell Count [4]: 238 and 191
- Population Apoptotic (%) [5]: 8.33% and 10.53%
- Population Fragmented Nuclei (%) [5]: 8.8% and 5.49%
- Population Healthy Nuclei (%) [5]: 86.4% and 84.07%
- Population Hoechst High Intensity Objects (%) [5]: 0%
- Population Membrane Permeable-Phenotype (%) [5]: 0.93% and 1.96%
- Population Mitochondria Different-Phenotype (%) [5]: 10.19% and 2.61%
- Population Mitotic Cells (%) [5]: 91.67% and 89.47%
- Population Normal (%) [5]: 100%
- Population Pyknosed Nuclei (%) [5]: 4.8% and 10.44%
- Total Cell Count [5]: 250 and 182
- Population Apoptotic (%) [6]: 11.76% and 33.33%
- Population Fragmented Nuclei (%) [6]: 10.61% and 5.58%
- Population Healthy Nuclei (%) [6]: 82.45% and 88.32%
- Population Hoechst High Intensity Objects (%) [6]: 0%
- Population Membrane Permeable-Phenotype (%) [6]: 0% and 2.3%
- Population Mitochondria Different-Phenotype (%) [6]: 9.9% and 4.02%
- Population Mitotic Cells (%) [6]: 88.24% and 66.67%
- Population Normal (%) [6]: 100%
- Population Pyknosed Nuclei (%) [6]: 6.94% and 6.09%
- Total Cell Count [6]: 245 and 197

Structure (SMILES): Cl.Cl.N#Cc1ccc(O[C@@H]2c3ccccc3C[C@H]2N2CCC[C@@H](N)C2)c(Cl)c1
- Population Apoptotic (%) [1]: 13.21% and 14.29%
- Population Fragmented Nuclei (%) [1]: 8.33% and 10.47%
- Population Healthy Nuclei (%) [1]: 57.69% and 74.87%
- Population Hoechst High Intensity Objects (%) [1]: 0%
- Population Membrane Permeable-Phenotype (%) [1]: 6.67% and 4.9%
- Population Mitochondria Different-Phenotype (%) [1]: 20% and 19.58%
- Population Mitotic Cells (%) [1]: 86.79% and 85.71%
- Population Normal (%) [1]: 100%
- Population Pyknosed Nuclei (%) [1]: 33.97% and 14.66%
- Population Tubulin-Different-Phenotype (%) [1]: 35.56% and 58.04%
- Total Cell Count [1]: 156 and 191
- Population Apoptotic (%) [2]: 14.81% and 27.63%
- Population Fragmented Nuclei (%) [2]: 18.93% and 7.94%
- Population Healthy Nuclei (%) [2]: 49.11% and 64.62%
- Population Hoechst High Intensity Objects (%) [2]: 0%
- Population Membrane Permeable-Phenotype (%) [2]: 3.61% and 6.15%
- Population Mitochondria Different-Phenotype (%) [2]: 62.65% and 43.58%
- Population Mitotic Cells (%) [2]: 85.19% and 72.37%
- Population Normal (%) [2]: 100%
- Population Pyknosed Nuclei (%) [2]: 31.95% and 27.44%
- Population Tubulin-Different-Phenotype (%) [2]: 78.31% and 88.83%
- Total Cell Count [2]: 169 and 277
- Population Fragmented Nuclei (%) [3]: 6.79% and 14.63%
- Population Healthy Nuclei (%) [3]: 62.35% and 76.59%
- Population Hoechst High Intensity Objects (%) [3]: 0%
- Population Membrane Permeable-Phenotype (%) [3]: 4.95% and 3.18%
- Population Mitochondria Different-Phenotype (%) [3]: 18.81% and 13.38%
- Population Mitotic Cells (%) [3]: 98% and 77.78%
- Population Normal (%) [3]: 100%
- Population Tubulin-Different-Phenotype (%) [3]: 36.63% and 57.32%
- Total Cell Count [3]: 162 and 205
- Population Apoptotic (%) [4]: 29.27% and 37.5%
- Population Fragmented Nuclei (%) [4]: 11.58% and 4.05%
- Population Healthy Nuclei (%) [4]: 66.84% and 78.5%
- Population Hoechst High Intensity Objects (%) [4]: 0%
- Population Membrane Permeable-Phenotype (%) [4]: 2.36% and 3.17%
- Population Mitochondria Different-Phenotype (%) [4]: 70.08% and 55.16%
- Population Mitotic Cells (%) [4]: 70.73% and 62.5%
- Population Normal (%) [4]: 100%
- Population Pyknosed Nuclei (%) [4]: 21.58% and 17.45%
- Population Tubulin-Different-Phenotype (%) [4]: 85.83% and 88.1%
- Total Cell Count [4]: 190 and 321
- Population Apoptotic (%) [5]: 20% and 38.89%
- Population Fragmented Nuclei (%) [5]: 13.79% and 11.43%
- Population Healthy Nuclei (%) [5]: 78.82% and 80%
- Population Hoechst High Intensity Objects (%) [5]: 0%
- Population Membrane Permeable-Phenotype (%) [5]: 1.88% and 1.79%
- Population Mitochondria Different-Phenotype (%) [5]: 16.88% and 10.12%
- Population Mitotic Cells (%) [5]: 80% and 61.11%
- Population Normal (%) [5]: 100%
- Population Pyknosed Nuclei (%) [5]: 7.39% and 8.57%
- Population Tubulin-Different-Phenotype (%) [5]: 32.5% and 59.52%
- Total Cell Count [5]: 203 and 210
- Population Apoptotic (%) [6]: 37.5% and 50%
- Population Healthy Nuclei (%) [6]: 75.86% and 86.13%
- Population Hoechst High Intensity Objects (%) [6]: 0%
- Population Membrane Permeable-Phenotype (%) [6]: 0.57% and 3.37%
- Population Mitochondria Different-Phenotype (%) [6]: 42.61% and 26.22%
- Population Mitotic Cells (%) [6]: 62.5% and 50%
- Population Normal (%) [6]: 100%
- Population Pyknosed Nuclei (%) [6]: 3.45% and 7.1%
- Population Tubulin-Different-Phenotype (%) [6]: 79.55% and 86.89%
- Total Cell Count [6]: 232 and 310

Structure (SMILES): COc1cc2ncnc(Nc3ccc(Oc4ccccc4)cc3C)c2cc1OC.Cl
- Population Apoptotic (%) [1]: 11.11% and 23.33%
- Population Fragmented Nuclei (%) [1]: 12.3% and 7.85%
- Population Healthy Nuclei (%) [1]: 63.64% and 76.44%
- Population Hoechst High Intensity Objects (%) [1]: 0%
- Population Membrane Permeable-Phenotype (%) [1]: 5.04% and 3.42%
- Population Mitochondria Different-Phenotype (%) [1]: 8.4% and 12.33%
- Population Mitotic Cells (%) [1]: 88.89% and 76.67%
- Population Normal (%) [1]: 100%
- Population Pyknosed Nuclei (%) [1]: 24.06% and 15.71%
- Population Tubulin-Different-Phenotype (%) [1]: 15.13% and 13.7%
- Total Cell Count [1]: 187 and 191
- Population Apoptotic (%) [2]: 10.77% and 17.02%
- Population Fragmented Nuclei (%) [2]: 14.61% and 11.16%
- Population Healthy Nuclei (%) [2]: 48.88% and 68.67%
- Population Hoechst High Intensity Objects (%) [2]: 0%
- Population Membrane Permeable-Phenotype (%) [2]: 3.45% and 10.62%
- Population Mitochondria Different-Phenotype (%) [2]: 29.89% and 25%
- Population Mitotic Cells (%) [2]: 89.23% and 82.98%
- Population Normal (%) [2]: 100%
- Population Pyknosed Nuclei (%) [2]: 36.52% and 20.17%
- Population Tubulin-Different-Phenotype (%) [2]: 58.62% and 66.88%
- Total Cell Count [2]: 178 and 233
- Population Apoptotic (%) [3]: 0% and 16.67%
- Population Fragmented Nuclei (%) [3]: 10.95% and 4.57%
- Population Healthy Nuclei (%) [3]: 74.29% and 80.2%
- Population Hoechst High Intensity Objects (%) [3]: 0%
- Population Membrane Permeable-Phenotype (%) [3]: 5.77% and 1.9%
- Population Mitochondria Different-Phenotype (%) [3]: 7.05% and 6.33%
- Population Mitotic Cells (%) [3]: 100% and 83.33%
- Population Normal (%) [3]: 100%
- Population Pyknosed Nuclei (%) [3]: 14.76% and 15.23%
- Population Tubulin-Different-Phenotype (%) [3]: 15.38% and 12.66%
- Total Cell Count [3]: 210 and 197
- Population Fragmented Nuclei (%) [4]: 20.69% and 12.5%
- Population Healthy Nuclei (%) [4]: 59.48% and 79.49%
- Population Hoechst High Intensity Objects (%) [4]: 0%
- Population Membrane Permeable-Phenotype (%) [4]: 4.35% and 4.03%
- Population Mitochondria Different-Phenotype (%) [4]: 25.36% and 23.39%
- Population Mitotic Cells (%) [4]: 95.65% and 76%
- Population Normal (%) [4]: 100%
- Population Pyknosed Nuclei (%) [4]: 19.83% and 8.01%
- Population Tubulin-Different-Phenotype (%) [4]: 65.22% and 70.16%
- Total Cell Count [4]: 232 and 312
- Population Apoptotic (%) [5]: 14.29% and 18.75%
- Population Fragmented Nuclei (%) [5]: 14.46% and 12.14%
- Population Healthy Nuclei (%) [5]: 77.11% and 80.1%
- Population Hoechst High Intensity Objects (%) [5]: 0%
- Population Membrane Permeable-Phenotype (%) [5]: 1.04% and 1.21%
- Population Mitochondria Different-Phenotype (%) [5]: 11.98% and 4.85%
- Population Mitotic Cells (%) [5]: 85.71% and 81.25%
- Population Normal (%) [5]: 100%
- Population Pyknosed Nuclei (%) [5]: 8.43% and 7.77%
- Population Tubulin-Different-Phenotype (%) [5]: 8.33% and 15.76%
- Total Cell Count [5]: 249 and 206
- Population Apoptotic (%) [6]: 14.29% and 28.57%
- Population Fragmented Nuclei (%) [6]: 17.05% and 16.67%
- Population Healthy Nuclei (%) [6]: 78.98% and 81.45%
- Population Hoechst High Intensity Objects (%) [6]: 0%
- Population Membrane Permeable-Phenotype (%) [6]: 4.68% and 4.95%
- Population Mitochondria Different-Phenotype (%) [6]: 11.15% and 6.93%
- Population Mitotic Cells (%) [6]: 85.71% and 71.43%
- Population Normal (%) [6]: 100%
- Population Pyknosed Nuclei (%) [6]: 3.98% and 1.88%
- Population Tubulin-Different-Phenotype (%) [6]: 51.8% and 63.04%
- Total Cell Count [6]: 352 and 372
